Experiments:
MOLT-4 = assay: Antiproliferative activity against human MOLT4 cells after 48 hrs; format: functional; details: MOLT-4, 48 h
Outline: (§1)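 NCI 60-cell screen. Cells were grown in RPMI 1640 with 5% FBS and 2 mM L-glutamine, then plated at 5,000–40,000 cells/well according to doubling time and preincubated for 24 h at 37 °C in 5% CO2. Compounds were dissolved in DMSO at 400× the top final concentration and tested at five 10-fold dilutions from 10−4 to 10−8 M for 48 h. Growth was read spectrophotometrically; GI50 is 50% net protein reduction.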

MCF7 = assay: Antiproliferative activity against human MCF7 cells after 48 hrs; format: functional, cell-based; details: MCF7, 48 h
HCT-116 = assay: Antiproliferative activity against human HCT116 cells after 48 hrs; format: functional; details: HCT-116, 48 h; outline: as §1
RXF 393 = assay: Antiproliferative activity against human RXF393 cells after 48 hrs; format: functional; details: RXF 393, 48 h; outline: as §1
SK-MEL-2 = assay: Antiproliferative activity against human SKMEL2 cells after 48 hrs; format: functional; details: SK-MEL-2, 48 h; outline: as §1
A549 = assay: Antiproliferative activity against human A549 cells after 48 hrs; format: functional; details: A549, 48 h; outline: as §1
HOP-92 = assay: Antiproliferative activity against human HOP92 cells after 48 hrs; format: functional; details: HOP-92, 48 h; outline: as §1
RPMI-8226 = assay: Antiproliferative activity against human RPMI8226 cells after 48 hrs; format: functional; details: RPMI-8226, 48 h; outline: as §1
KM12 = assay: Antiproliferative activity against human KM12 cells after 48 hrs; format: functional; details: Homo sapiens, KM12, 48 h; outline: as §1
UACC-62 = assay: Antiproliferative activity against human UACC62 cells after 48 hrs; format: functional; details: UACC-62, 48 h
Outline: (§2)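 NCI 60-cell-line screen. Lines grown in RPMI 1640 with 5% fetal bovine serum and 2 mM L-glutamine, plated at 5,000–40,000 cells/well according to doubling time, left 24 h at 37 °C in 5% CO2. Drug stocks in DMSO at 400-fold the top final concentration. Five 10-fold dilutions, 10−4 to 10−8 M, incubated 48 h. Growth read spectrophotometrically as net protein; GI50 taken as 50% reduction.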

SNB-19 = assay: Antiproliferative activity against human SNB19 cells after 48 hrs; format: functional; details: SNB-19, 48 h; outline: as §1
LOX IMVI = assay: Antiproliferative activity against human LOXIMVI cells after 48 hrs; format: functional; outline: as §1
MDA-MB-231 = assay: Antiproliferative activity against human MDA-MB-231 cells after 48 hrs; format: functional; details: MDA-MB-231, 48 h; outline: as §1
SF-539 = assay: Antiproliferative activity against human SF539 cells after 48 hrs; format: functional; details: SF-539, 48 h; outline: as §1
OVCAR-4 = assay: Antiproliferative activity against human OVCAR4 cells after 48 hrs; format: functional; details: OVCAR-4, 48 h; outline: as §1
UACC-257 = assay: Antiproliferative activity against human UACC257 cells after 48 hrs; format: functional; details: UACC-257, 48 h; outline: as §2
[1] = Antiproliferative activity against human HL60(TB) cells after 48 hrs; format: functional, HL-60(TB); details: HL-60, 48 h
Outline: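 NCI 60-line panel screen: cells grown in RPMI 1640 with 5% fetal bovine serum and 2 mM L-glutamine, plated at 5,000–40,000 cells/well by doubling time, and preincubated 24 h at 37 °C in 5% CO2. Drugs were solubilised in DMSO at 400-fold the final maximum and tested at five 10-fold dilutions from 10−4 to 10−8 M for 48 h. Net protein was read spectrophotometrically, and the concentration giving 50% reduction was reported as log10 GI50.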

M14 = assay: Antiproliferative activity against human M14 cells after 48 hrs; format: functional; details: M14, 48 h; outline: as §1
NCI-H522 = assay: Antiproliferative activity against human NCI-H522 cells after 48 hrs; format: functional; details: NCI-H522, 48 h; outline: as §1
A498 = assay: Antiproliferative activity against human A498 cells after 48 hrs; format: functional; details: A498, 48 h; outline: as §1
MDA-MB-435 = assay: Antiproliferative activity against human MDA-MB-435 cells after 48 hrs; format: functional; outline: as §1
K562 = assay: Antiproliferative activity against human K562 cells after 48 hrs; format: functional; details: K562, 48 h; outline: as §1
ACHN = assay: Antiproliferative activity against human ACHN cells after 48 hrs; format: functional; outline: as §1
OVCAR-3 = assay: Antiproliferative activity against human OVCAR-3 cells after 48 hrs; format: functional; details: OVCAR-3, 48 h; outline: as §1
OVCAR-8 = assay: Antiproliferative activity against human OVCAR8 cells after 48 hrs; format: functional; details: OVCAR-8, 48 h; outline: as §1
Malme-3M = assay: Antiproliferative activity against human MALME3M cells after 48 hrs; format: functional; outline: as §1
OVCAR-5 = assay: Antiproliferative activity against human OVCAR5 cells after 48 hrs; format: functional; details: OVCAR-5, 48 h; outline: as §1
SK-MEL-28 = assay: Antiproliferative activity against human SKMEL28 cells after 48 hrs; format: functional; details: SK-MEL-28, 48 h; outline: as §1
HCT-15 = assay: Antiproliferative activity against human HCT15 cells after 48 hrs; format: functional; details: Homo sapiens, HCT-15, 48 h; outline: as §1
[2] = read-out: Log LC50 (the source's name) (converted)

C[C@@H](NC(=O)CCCCCCCCCCCCCCC[n+]1ccccc1)[C@@H](O)c1ccccc1.[Br-]
GI50 (MOLT-4): 2.51 µM | LC50 (MOLT-4): 100 µM | TGI (MOLT-4; read-out: Log TGI (converted)): 6.46 µM | GI50 (MCF7): 1.58 µM | LC50 (MCF7): 8.51 µM | TGI (MCF7; read-out: Log TGI (converted)): 3.72 µM | GI50 (HCT-116): 3.39 µM | LC50 (HCT-116): 58.9 µM | TGI (HCT-116; read-out: Log TGI (converted)): 13.2 µM | GI50 (RXF 393): 4.57 µM | CC50 (RXF 393; [2]): 97.7 µM | TGI (RXF 393; read-out: Log TGI (converted)): 24 µM | GI50 (SK-MEL-2): 2.19 µM | TGI (SK-MEL-2; read-out: Log TGI (converted)): 4.37 µM | GI50 (A549): 4.37 µM | CC50 (A549; [2]): > 100 µM | TGI (A549; read-out: Log TGI (converted)): 43.7 µM | GI50 (HOP-92): 0.0407 µM | LC50 (HOP-92): 5.75 µM | TGI (HOP-92; read-out: Log TGI (converted)): 0.912 µM | GI50 (RPMI-8226): 0.288 µM | CC50 (RPMI-8226; [2]): 5.13 µM | TGI (RPMI-8226; read-out: Log TGI (converted)): 1.91 µM | GI50 (KM12): 1.74 µM | CC50 (KM12; [2]): 5.75 µM | TGI (KM12; read-out: Log TGI (converted)): 3.16 µM | GI50 (UACC-62): 1.48 µM | LC50 (UACC-62): 5.75 µM | TGI (UACC-62; read-out: Log TGI (converted)): 2.88 µM | GI50 (SNB-19): 1.58 µM | TGI (SNB-19; read-out: Log TGI (converted)): 3.09 µM | GI50 (LOX IMVI): 3.55 µM | LC50 (LOX IMVI): 51.3 µM | TGI (LOX IMVI; read-out: Log TGI (converted)): 13.5 µM | GI50 (MDA-MB-231): 1.74 µM | LC50 (50% lethal concentration) (MDA-MB-231): 7.59 µM | TGI (MDA-MB-231; read-out: Log TGI (converted)): 3.63 µM | GI50 (SF-539): 2.04 µM | LC50 (SF-539): > 100 µM | TGI (SF-539; read-out: Log TGI (converted)): 5.5 µM | GI50 (OVCAR-4): 1.7 µM | LC50 (OVCAR-4): > 100 µM | TGI (OVCAR-4; read-out: Log TGI (converted)): 5.37 µM | GI50 (UACC-257): 1.58 µM | TGI (UACC-257; read-out: Log TGI (converted)): 3.39 µM | GI50 [1]: 1.12 µM | LC50 [1]: > 100 µM | TGI ([1]; read-out: Log TGI (converted)): 3.72 µM | GI50 (M14): 3.39 µM | LC50 (M14): 8.32 µM | TGI (M14; read-out: Log TGI (converted)): 3.89 µM | GI50 (NCI-H522): 1.48 µM | TGI (NCI-H522; read-out: Log TGI (converted)): 3.63 µM | GI50 (A498): 12.9 µM | CC50 (A498; [2]): 61.7 µM | TGI (A498; read-out: Log TGI (converted)): 28.2 µM | GI50 (MDA-MB-435): 1.58 µM | GI50 (MDA-MB-435; Homo sapiens, MDA-MB-435, 48 h): 1.78 µM | LC50 (MDA-MB-435; Homo sapiens, MDA-MB-435, 48 h): 5.5 µM | TGI (MDA-MB-435; Homo sapiens, MDA-MB-435, 48 h, read-out: Log TGI (converted)): 2.95 µM | GI50 (K562): 0.832 µM | LC50 (K562): > 100 µM | TGI (K562; read-out: Log TGI (converted)): 3.98 µM | GI50 (ACHN): 17 µM | CC50 (ACHN; [2]): 64.6 µM | TGI (ACHN; read-out: Log TGI (converted)): 33.1 µM | GI50 (OVCAR-3): 1.1 µM | TGI (OVCAR-3; read-out: Log TGI (converted)): 2.4 µM | GI50 (OVCAR-8): 2.75 µM | CC50 (OVCAR-8; [2]): > 100 µM | TGI (OVCAR-8; read-out: Log TGI (converted)): 13.5 µM | GI50 (Malme-3M): 1.66 µM | LC50 (Malme-3M): 5.75 µM | TGI (Malme-3M; read-out: Log TGI (converted)): 3.09 µM | GI50 (OVCAR-5): 5.25 µM | CC50 (OVCAR-5; [2]): 50.1 µM | TGI (OVCAR-5; read-out: Log TGI (converted)): 18.2 µM | GI50 (SK-MEL-28): 1.7 µM | LC50 (SK-MEL-28): 5.75 µM | TGI (SK-MEL-28; read-out: Log TGI (converted)): 3.16 µM | GI50 (HCT-15): 17.8 µM | LC50 (HCT-15): 58.9 µM | TGI (HCT-15; read-out: Log TGI (converted)): 32.4 µM

— ChEMBL document CHEMBL1143122, “Novel analogs of D-e-MAPP and B13. Part 1: synthesis and evaluation as potential anticancer agents” (Bioorg Med Chem, 2008)
